Measurements published in ChEMBL document CHEMBL5620435, “Elucidating the Mechanism of Metabolism of Cannabichromene by Human Cytochrome P450s” (J Nat Prod, 2024).
The source made the active and inactive calls. No cut-off for these calls is given here.

Tests used:
[1] = tested on: BV-2; assay: Antiinflammatory activity in LPS-induced mouse BV-2 cells assessed as reduction in NO production preincubated for 4 hrs followed by LPS stimulation for 24 hrs by Griess reagent based assay; assay type: functional, cell-based; conditions: dose 0.1-5 µM, time 28.0 hrs
In short: (§1)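 BV-2 microglia in high-glucose DMEM with 5% heat-inactivated FBS, 37 °C, 5% CO2. Cells (50 000/well) were pretreated with cannabinoids at 0.1, 1.0, 2.5 or 5.0 μM (ethanol 0.1% final) for 4 h, then stimulated with LPS (25 ng/mL) for 24 h. Medium was collected. NO was read by Griess assay at 540 nm against a sodium nitrite calibration curve. IL-6, TNFα and Arg1 were measured by ELISA.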

[2] = tested on: BV-2; assay: Antiinflammatory activity in LPS-induced mouse BV-2 cells assessed as reduction in TNF-alpha production preincubated for 4 hrs followed by LPS stimulation for 24 hrs by ELISA; assay type: functional, cell-based; conditions: dose 0.1-5 µM, time 28.0 hrs; in short: as §1
[3] = tested on: BV-2; assay: Antiinflammatory activity in LPS-induced mouse BV-2 cells assessed as reduction in IL-6 production preincubated for 4 hrs followed by LPS stimulation for 24 hrs by ELISA; assay type: functional, cell-based; conditions: dose 0.1-5 µM, time 28.0 hrs; in short: as §1
[4] = tested on: BV-2; assay: Cytotoxicity against mouse BV-2 cells assessed as reduction in cell viability at 0.1 to 5 uM incubated for 24 hrs by MTT assay; assay type: toxicity, cell-based; conditions: bv-2, 24 h, dose 0.1-5 µM
In short: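 BV-2 cells were seeded at about 10 000/well and grown for 24 h. They were preincubated 4 h with cannabinoids at 0.1, 1.0, 2.5 or 5.0 μM (0.1% ethanol), then held 24 h with or without LPS (25 ng/mL). MTT reagent was added for 4 h at 37 °C, the formazan was dissolved, and absorbance was read at 570 nm.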

[5] = tested on: BV-2; assay: Antiinflammatory activity in LPS-induced mouse BV-2 cells assessed as increase in Arg-1 production preincubated for 4 hrs followed by LPS stimulation for 24 hrs by ELISA; assay type: functional, cell-based; conditions: dose 0.1-5 µM, time 28.0 hrs; in short: as §1
[6] = tested on: BV-2; assay: Antiinflammatory activity in LPS-induced mouse BV-2 cells assessed as reduction in NO production at 0.1 to 5 uM preincubated for 4 hrs followed by LPS stimulation for 24 hrs by Griess reagent based assay; assay type: functional, cell-based; conditions: dose 0.1-5 µM, time 28.0 hrs; in short: as §1
[7] = tested on: BV-2; assay: Antiinflammatory activity in LPS-induced mouse BV-2 cells assessed as reduction in TNF-alpha production at 0.1 to 5 uM preincubated for 4 hrs followed by LPS stimulation for 24 hrs by ELISA; assay type: functional, cell-based; conditions: dose 0.1-5 µM, time 28.0 hrs; in short: as §1
[8] = tested on: BV-2; assay: Antiinflammatory activity in LPS-induced mouse BV-2 cells assessed as reduction in IL-6 production at 0.1 to 5 uM preincubated for 4 hrs followed by LPS stimulation for 24 hrs by ELISA; assay type: functional, cell-based; conditions: dose 0.1-5 µM, time 28.0 hrs; in short: as §1

SMILES	Activity [1]	Activity [2]	Activity [3]	Activity [4]	Activity [5]	Activity [6]	Activity [7]	Activity [8]
C=C(C)C(O)CCC1(C)C=Cc2c(O)cc(CCCCC)cc2O1 (stereo not drawn)	Dose-Dependent Effect	Dose-Dependent Effect	Active	Non-Toxic				
CCCCCc1cc(O)c2c(c1)OC(C)(CCC(O)C(C)(C)O)C=C2 (stereo not drawn)	Dose-Dependent Effect	Dose-Dependent Effect	Active	Non-Toxic	Dose-Dependent Effect			
CCCCCc1cc(O)c2c(c1)OC(C)(CC/C=C(\C)CO)C=C2 (stereo not drawn)				Non-Toxic		inactive	inactive	inactive
